A selection: hits, their analogues and other compounds. The true share with any hit is near 4.9%.
CHT PAM – allosterically activates the human high affinity choline transporter; Q9GZV3; CHT-expressing cells, membrane potential dye, choline EC20; hits give high values; LV-AA mutant CHT in HEK293 cells; B-score at 10 µM; 310,000 compounds, 0.49% hits; AID 488977;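 active = initial fluorescence not abnormally high and integrated response B-score, plate-corrected, over 3 SD above library mean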
Target sequence (Q9GZV3 whole entry, looked up): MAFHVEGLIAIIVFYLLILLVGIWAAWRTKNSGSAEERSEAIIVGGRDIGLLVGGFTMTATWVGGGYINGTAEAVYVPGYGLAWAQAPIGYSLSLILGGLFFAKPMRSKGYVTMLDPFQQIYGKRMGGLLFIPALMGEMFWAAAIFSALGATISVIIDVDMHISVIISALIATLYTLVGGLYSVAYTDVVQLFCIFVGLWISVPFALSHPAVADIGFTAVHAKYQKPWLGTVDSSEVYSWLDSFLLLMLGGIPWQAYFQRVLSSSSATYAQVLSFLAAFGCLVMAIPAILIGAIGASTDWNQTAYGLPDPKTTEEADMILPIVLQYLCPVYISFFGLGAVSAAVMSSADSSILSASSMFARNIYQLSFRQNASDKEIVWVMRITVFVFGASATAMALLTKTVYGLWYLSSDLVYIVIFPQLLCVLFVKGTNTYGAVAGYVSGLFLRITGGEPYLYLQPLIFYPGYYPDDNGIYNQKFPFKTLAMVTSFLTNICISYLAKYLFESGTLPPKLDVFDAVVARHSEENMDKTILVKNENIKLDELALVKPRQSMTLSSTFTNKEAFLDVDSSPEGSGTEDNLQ
PHOSPHO1 block – blocks human PHOSPHO1 phosphatase activity. 290,000 compounds, 1.1% hits. recombinant PHOSPHO1, absorbance phosphatase assay. Q8TCT1. AID 1565. inhibition, % at 13.3 µM; in the data active = inhibition above about 60%
HSF1 inh – HSF1 inhibition; 300,000 compounds, 0.77% hits; NIH3T3-HGL HSE-luciferase, MG132-induced, luminescence 8 h; hits give low values; activity change, negative = inhibition, % at 7.5 µM (by protocol); AID 2098;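 active = more than half of replicate wells show activity change below -50%, luminescence cut by over half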;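 note: luciferase reports HSF-1 transcriptional activity via heat shock element; 0% = median of DMSO wells and -100% = zero luminescence signal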
CHT block – inhibitors of human choline transporter CHT; Q9GZV3; CHT-expressing cells, membrane potential dye, choline response; hits give low values; B-score at 10 µM; 310,000 compounds, 0.86% hits; AID 488975;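 active = B-score over 3 SD under the library average, and starting fluorescence ratio not unusually high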;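 note: choline stimulus applied at its EC90 after an EC20 pre-addition; B-score computed on integrated fluorescence ratio after choline addition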
Lipid droplet – modulators of hepatic lipid droplet formation. AML12 mouse hepatocytes, oleate lipid droplets, BODIPY imaging. 240,000 compounds, 0.4% hits. inhibition, % at 6.5 µM;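 active = lipid droplet intensity inhibited by at least 50%, with more than 500 cells counted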
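Assay system: AML12 hepatocytes (mouse) / Also added: 100 µM oleic acid challenge / Times: overnight treatment with compound plus oleate / Detection: high-content imaging of BODIPY-stained droplets and DAPI nuclei / Evaluation: % inhibition of lipid droplet signal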
HSF-1 act – increases HSF-1 driven luciferase reporter signal; activation, % at 9 µM; 300,000 compounds, 1.7% hits; NIH3T3-HGL HSF-1 luciferase reporter, MG132, 8 h; 100% = twice DMSO control signal;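 active = mean replicate activation of at least 50% with a set share of replicates each reaching 50%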;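 note: 0% = median of the neutral control wells and 100% = twice that signal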
* marks the source's active call; other numbers are inactive results.

Screening Cc1cnc(NC(=O)c2nn(C)cc2[N+](=O)[O-])s1 returned PHOSPHO1 block 29.2, HSF1 inh 139.0, Lipid droplet 7.9 and HSF-1 act 150.1*.
For CSCC[C@H](NC(=O)c1ccc(Cl)c(S(=O)(=O)N2CCCC2)c1)c1nc2ccccc2[nH]1 the results were CHT PAM inactive, PHOSPHO1 block 97.7*, HSF1 inh 1.9, CHT block inactive and HSF-1 act 13.3.
CCCn1nnc(NC(=O)c2ccc3c(c2)OCO3)n1 was read as CHT PAM inactive, PHOSPHO1 block -1.2, HSF1 inh 6.8, CHT block inactive, Lipid droplet 9.6 and HSF-1 act 7.9.
O=C(CN1CCN(c2ccccc2)CC1)NCc1ccc(F)cc1 was read as CHT PAM inactive, PHOSPHO1 block 15.0, HSF1 inh -55.8*, CHT block inactive, Lipid droplet -0.6 and HSF-1 act -61.9.
N#Cc1ccc(CSc2nnc(-c3cnccn3)o2)cc1 was read as CHT PAM inactive, PHOSPHO1 block -13.6, HSF1 inh -4.1, CHT block inactive, Lipid droplet -11.2 and HSF-1 act 37.7.
`O=c1c2ccccc2nnn1CSc1ccccc1` gave CHT PAM inactive, PHOSPHO1 block 6.6, HSF1 inh 43.7, CHT block inactive, Lipid droplet -45.3 and HSF-1 act 85.7*.
For C=CCOc1ccc(C(=O)O)cc1Cl the results were CHT PAM inactive, PHOSPHO1 block 20.2, HSF1 inh -4.4, CHT block inactive, Lipid droplet 9.2 and HSF-1 act 20.6.
`Cc1ccc(NC(=O)C2=C(c3ccccc3)S(=O)(=O)CCS2(=O)=O)cc1` gave CHT PAM inactive, PHOSPHO1 block 27.8, HSF1 inh -74.9*, CHT block inactive, Lipid droplet 4.1 and HSF-1 act -78.3.
Screening CNC(=O)C(=O)NCC1OCCN1S(=O)(=O)c1ccc(C)cc1 (stereo not given) returned CHT PAM inactive, PHOSPHO1 block 23.3, HSF1 inh -5.3, CHT block inactive, Lipid droplet -6.0 and HSF-1 act -12.4.
Screening O=C(Nc1ccc(C(=O)N2CCOCC2)cc1)c1cnn2c(C(F)F)cc(-c3ccccc3)nc12 returned CHT PAM inactive, PHOSPHO1 block 28.1, HSF1 inh 12.9, CHT block inactive, Lipid droplet -4.4 and HSF-1 act 54.0*.
For Cc1ccc(NC(=O)CSCc2cc(=O)n3cc(C)sc3n2)c(C)c1 the results were CHT PAM inactive, PHOSPHO1 block 31.3, HSF1 inh -59.0*, CHT block inactive, Lipid droplet 3.7 and HSF-1 act -69.5.
`Cc1ccc(OCC(=O)Nc2ccccc2[N+](=O)[O-])c(Br)c1` gave CHT PAM inactive, PHOSPHO1 block 30.3, HSF1 inh 38.1, CHT block inactive, Lipid droplet 4.7 and HSF-1 act 55.2*.
For CCC(C(=O)NC1CCCC1)N(C(=O)Cn1nnc(-c2ccc(C)o2)n1)C(C)(C)C (stereo not given) the results were CHT PAM inactive, PHOSPHO1 block 15.5, HSF1 inh -2.7, CHT block inactive and HSF-1 act 16.1.
`CC(C)CC1CCCCC1OC(=O)CN1CCCCC1` (stereo not given) gave CHT PAM inactive, PHOSPHO1 block -14.5, HSF1 inh -6.7, CHT block inactive, Lipid droplet -99.9 and HSF-1 act 21.8.
Screening Nc1c(-c2ccccc2)c(CSc2nc3ccccc3[nH]2)nn1-c1cccc(Cl)c1 returned CHT PAM inactive, PHOSPHO1 block -15.3, HSF1 inh 14.5, CHT block inactive, Lipid droplet 15.8 and HSF-1 act 32.8.
For C=CCn1c(=NC(=O)C2CC2)sc2cc(NC(C)=O)ccc21 the results were CHT PAM inactive, PHOSPHO1 block -9.3, HSF1 inh -55.4*, CHT block inactive and HSF-1 act -65.1.
CC(C)(C)NC(=O)C1CCC(CNS(=O)(=O)c2cccc3nsnc23)CC1 (stereo not given) was read as CHT PAM inactive, PHOSPHO1 block 58.3, HSF1 inh -0.9, CHT block inactive, Lipid droplet -36.8 and HSF-1 act 5.2.
Screening Cc1cc(C)cc(N2C(=O)CN(Cc3ccccc3)C2=S)c1 returned CHT PAM inactive, PHOSPHO1 block 20.3, HSF1 inh -77.8*, CHT block inactive, Lipid droplet -11.3 and HSF-1 act -81.6.
Screening COc1ccc(OC)c(-n2c(-c3cc(-c4ccc(F)cc4)n[nH]3)n[nH]c2=S)c1 returned CHT PAM inactive, PHOSPHO1 block 90.7*, HSF1 inh -11.6, CHT block inactive and HSF-1 act -3.1.
CCN=C1SC(C(=O)Nc2cccc(C)c2)CC(=O)N1CC (stereo not given) was read as CHT PAM inactive, PHOSPHO1 block 10.0, HSF1 inh 1.0, CHT block inactive, Lipid droplet -18.7 and HSF-1 act -3.0.
`COc1cccc(NC=C2C(=O)OC3(CCCCC3)OC2=O)c1` gave CHT PAM inactive, PHOSPHO1 block 0.6, HSF1 inh 28.0, CHT block inactive and HSF-1 act 58.8*.
Screening Cc1cccc(/C(N)=N/OC(=O)c2ccc(Cl)cc2Cl)c1 returned CHT PAM inactive, PHOSPHO1 block 4.2, HSF1 inh 6.4, CHT block inactive, Lipid droplet 3.2 and HSF-1 act 0.7.
C[C@]12CC[C@@H]3c4cc(O)c(O)cc4CC[C@H]3[C@@H]1CC[C@@H]2O was read as CHT PAM inactive, PHOSPHO1 block 27.7, HSF1 inh 55.1, CHT block inactive, Lipid droplet -7.4 and HSF-1 act 85.4*.
CCCCNC(=O)Nc1c(C(=O)OCC)[nH]c2ccccc12 was read as CHT PAM inactive, PHOSPHO1 block -5.2, HSF1 inh -0.3, CHT block inactive and HSF-1 act 11.4.
Cc1nccc(-c2sc(-c3cccs3)nc2C)n1 was read as CHT PAM inactive, PHOSPHO1 block 41.2, HSF1 inh 10.8, CHT block inactive, Lipid droplet 10.9 and HSF-1 act 42.4.
COC(C(=O)Nc1ccnn1C1CCN(Cc2cccc(C)n2)CC1)c1ccccc1 (stereo not given) was read as CHT PAM inactive, PHOSPHO1 block 29.3, HSF1 inh -1.7, CHT block inactive, Lipid droplet 6.7 and HSF-1 act 1.5.
